# PAD4 FP inh – inhibitors of human PAD4. recombinant PAD4, RCA probe fluorescence polarization. inhibition, % at 6.36 µM. hit rate 0.41% among 330,000. AID 485272;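 active means percent inhibition above a cutoff equal to the mean of all tested compounds plus 3 SD, cut at about 15% in these data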
# Apaf1 inhib – blocks human Apaf-1 apoptosome activity; O14727; reconstituted apoptosome caspase-3 activity, DEVD-Rh110 fluorescence; inhibition, % at 20 µM; hit rate 0.71% among 330,000; active means inhibition of at least 40% at 20 µM
#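 Material: reconstituted apoptosome with Apaf-1, cytochrome c, caspase-9, procaspase-3, dATP; medium: pH 7.5 Hepes buffer with CHAPS, BSA, DTT; also added: cytochrome c and DEVD-Rh110 substrate; timing: 30 min plus 50 min, RT; signal: Rh110 fluorescence intensity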
# GSTO1 inh – blocks human GSTO1 in RBBP9 counter-screen; P78417; recombinant GSTO1, activity-based probe fluorescence polarization; inhibition, % at 5.96 µM; hit rate 1.1% among 300,000; AID 1974;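 active means inhibition above the campaign mean inhibition plus 3 SD, cut at about 35% in these data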
# Target sequence (P78417 whole entry, looked up): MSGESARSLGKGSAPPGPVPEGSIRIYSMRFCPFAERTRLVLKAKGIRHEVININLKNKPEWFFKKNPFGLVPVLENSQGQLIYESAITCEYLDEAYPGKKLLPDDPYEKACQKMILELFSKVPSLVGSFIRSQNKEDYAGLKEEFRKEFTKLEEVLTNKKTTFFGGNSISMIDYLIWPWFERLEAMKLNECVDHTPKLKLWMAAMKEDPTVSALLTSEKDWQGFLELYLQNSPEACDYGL
# TDP2 inh – blocks human TDP2 phosphodiesterase activity; O95551; recombinant TDP2, T5PNP hydrolysis, p-nitrophenol absorbance 415 nm; inhibition, % at 12.8 µM; hit rate 0.34% among 370,000;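 active means inhibition above the mean of all tested compounds plus 3 SD, set per campaign, cut at about 25% in these data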
# Target sequence (O95551 whole entry, looked up): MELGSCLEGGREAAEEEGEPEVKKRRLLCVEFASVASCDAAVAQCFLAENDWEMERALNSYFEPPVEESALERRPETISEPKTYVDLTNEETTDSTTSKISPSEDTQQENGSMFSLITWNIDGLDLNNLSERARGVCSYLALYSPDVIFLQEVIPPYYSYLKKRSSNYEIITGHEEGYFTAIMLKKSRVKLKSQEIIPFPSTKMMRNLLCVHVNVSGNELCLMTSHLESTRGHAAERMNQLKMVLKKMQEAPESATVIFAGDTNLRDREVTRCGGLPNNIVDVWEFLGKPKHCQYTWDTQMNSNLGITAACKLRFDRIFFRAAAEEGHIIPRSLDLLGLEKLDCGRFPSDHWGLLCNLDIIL
#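 System – recombinant human TDP2 · Quantity – TDP2 enzyme at 120 nM final · Doses – single concentration, 12.8 µM nominal, with 1% DMSO · Incubation – 2 h at 37 °C · Measured by – epi absorbance of p-nitrophenol freed from T5PNP by hydrolysis · Read-out – % inhibition relative to enzyme-containing and enzyme-free wells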
# PRMT1 inh – inhibitors of human PRMT1 | Q99873 | recombinant PRMT1, activity-based probe fluorescence polarization | inhibition, % at 2.79 µM | hit rate 1.3% among 370,000;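 active means inhibition above about 21% made by adding two undisclosed values, limit read from the data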
# PRMT1 confirm – PRMT1 (human) inhibition, FP confirmation. shares compounds with PRMT1 inh. recombinant His-PRMT1, activity-based probe fluorescence polarization. inhibition, % at 2.79 µM. hit rate 42% among 3,300. AID 687036;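 active means mean inhibition across replicates above the hit cutoff derived for the earlier primary screen, cut at about 22% in these data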
# Numbers stand for hits; - = inactive; . = no result shown. Shown are actives, neighbours in structure and some others; about 2.6% of the full set was active somewhere.
SMILES,PAD4 FP inh,Apaf1 inhib,GSTO1 inh,TDP2 inh,PRMT1 inh,PRMT1 confirm
c1ccc(C2NCCNC2c2ccccc2)cc1 (centres undefined),.,.,.,-,-,.
COc1cccc(O[C@H]2C=C[C@@H](c3ccccc3)O[C@@H]2CO)c1,.,.,.,-,-,.
CCC[C@H]1[C@@H](NC(=O)Nc2ccc3c(c2)OCO3)CC[C@@]23CCCN2C(=O)CCC[C@@H]13,.,.,.,-,-,.
O=C(CNC(=O)c1ccccc1)Sc1ccccc1,.,.,.,-,49,76
CC1CCC(NC(=O)c2cc(C3CC3)nn2-c2ccccc2)CC1 (centres undefined),-,-,.,-,-,.
COc1ccc2c3c(cccc13)C(=O)CC2,.,.,.,-,145,81
Cc1c(Cl)cccc1NC(=O)CSC(N)=O,-,-,-,-,31,96
O=C(COc1c(Cl)cc(Cl)cc1Cl)N/N=C/c1ccc[nH]1,.,.,.,-,-,.
Cc1ccccc1N1C(=O)C2C3C=CC(C2C1=O)N(C)C3=O (centres undefined),-,-,-,-,-,.
Nc1nnc(SCC(=O)Nc2cccc(Cl)c2)s1,.,-,.,-,-,.
Oc1ccc(Br)cc1C=Nc1ccc2c3c(cccc13)CC2,-,-,-,-,56,-
Cc1ccc(C(=O)/C=C/c2ccco2)c(O)c1,-,-,-,-,-,.
CN(CC(=O)Nc1ccccc1Cl)C(=O)COC(=O)c1ccc(=O)n(Cc2ccccc2)n1,-,-,-,-,-,.
CCCCC[C@@H](C)N1C[C@@H](COCc2ccccc2)Oc2cc(N3CC[C@H](N(C)C)C3)ccc2S1(=O)=O,.,.,.,-,-,.
NC(=O)SCC(=O)Nc1ccc(Cl)c(Cl)c1,-,-,-,-,49,94
COc1ccc(-c2[nH]n(-c3ccc([N+](=O)[O-])cc3)c(=O)c2C=NCc2ccc(F)cc2)cc1,-,-,-,-,-,.
COc1cc(N)c(C(O)c2nccc3cc(OC)c(OC)cc23)cc1OC (centres undefined),-,-,-,-,-,.
O=C(O)CN1C(=O)CSc2ccccc21,-,-,-,-,-,.
C[C@@H]1CN([C@@H](C)CO)C(=O)CCCn2nncc2CO[C@@H]1CN(C)S(=O)(=O)c1cccc(F)c1,.,.,.,-,-,.
Nn1c(SCC(=O)Nc2ccc(Br)cn2)nnc1-c1n[nH]c2c1CCC2,.,.,.,-,-,.
CCOC(=O)[C@@]12CCCC=C1N(CCc1ccc(Cl)cc1)C(=O)[C@H]2CC(=O)NCCc1ccccc1OC,.,.,.,-,-,.
NC(=O)SCC(=O)Nc1ccc(Cl)cc1,-,-,-,-,65,88
CCN(CC)CCCNC(=O)C1(N[C@@H](Cc2c[nH]c3ccccc23)C(=O)NCC(OC)OC)CCCCC1,.,.,.,-,-,.
CC(=O)Nc1ccc(S(=O)(=O)NCCSCc2ccco2)cc1,-,-,-,-,27.8,61.4
Cc1ccc(/C=C/C(=O)NCc2cccs2)o1,-,-,-,-,32,-
SMILES,PAD4 FP inh,Apaf1 inhib,GSTO1 inh,TDP2 inh,PRMT1 inh,PRMT1 confirm
Cc1ccc(-c2nc3cnccn3c2Nc2ccc3c(c2)OCCO3)o1,-,-,-,-,27,-
O=[n+]1c2c(n([O-])c3ccccc31)CCCC2,-,-,-,-,76,-
O=C(N/C(=C\c1ccco1)C(=O)N1CCOCC1)c1ccccc1Cl,-,-,-,-,29.4,-
Cc1ccc(NC(=O)CSC(N)=O)cc1Cl,-,-,-,-,28,89
Cc1ccccc1[C@H](NC1c2ccccc2C=Cc2ccccc21)P(=O)(c1ccccc1)c1ccccc1,.,.,.,-,-,.
CC(C)N1CCc2c(sc(NC(=O)C(F)(F)F)c2-c2nc3ccccc3s2)C1,.,.,.,-,31.2,-
CCCSC1=N/C(=C\c2ccc([N+](=O)[O-])o2)C(=O)S1,.,.,.,-,28.6,-
CSCCCNC(=O)Cn1nc(Cc2ccncc2)c2ccccc2c1=O,.,.,.,-,-,.
CCOC(=O)c1ccoc1CSCc1ccc(C(=O)OC)o1,-,-,-,-,39.3,45.4
CC1(C(=O)CSc2nc3ccccc3[nH]2)CCC(=O)O1 (centres undefined),-,-,-,-,60,41
CCc1cc2c(SCC(=O)NC3CC3)ncnc2s1,-,-,.,-,-,.
COc1ccc(C(=O)NC(=S)NC2CCSC2=O)cc1 (centres undefined),-,-,-,-,29,-
Cc1cc(C)cc(N2C(=O)C=CC2=O)c1,.,.,.,-,80,96
Cc1ccc(S(=O)(=O)N[C@H](CNCc2ccccc2)C(C)C)cc1,.,.,.,-,-,.
COc1cccc(CNC(=O)[C@@H]2CCCN2C(=O)[C@H]2CCCCN2C(=O)c2c(F)cccc2F)c1,.,.,.,-,-,.
O=C(Nc1ccccc1)Nc1cc(S(=O)(=O)N2CCOCC2)ccc1N1CCCC1,-,-,-,-,28.9,-
Oc1c(C=Nc2ccc(Cl)cn2)sc2ccccc12,-,-,-,-,41,-
C=CCNc1nnc(SC2CC(=O)N(c3ccc(OC)cc3)C2=O)s1 (centres undefined),-,-,-,-,83,72
O=C(c1ccccc1)c1ccccc1N1C(=O)C=CC1=O,-,-,-,-,85,97
NC(=O)SCC(=O)Nc1cccc(Cl)c1,-,-,-,-,73,101
c1ccc(-c2ccc3c(n2)CCCN3Cc2ccccn2)cc1,.,.,.,-,-,.
CCOc1ccc(-n2c(SCC(=O)Nc3cccc4ccccc34)nnc2-c2ccccc2)cc1,.,.,.,-,-,.
O=C(CSc1nnc(-c2cc3ccccc3cc2O)n1Cc1ccco1)N1CCc2ccccc2C1,-,-,-,-,32,-
CN1C2C=CC(=O)C1C1C(=O)N(c3ccccc3)C(=O)C12 (centres undefined),.,.,.,-,28,-
NC(=O)/C=C/C(=O)Nc1ccc(Cl)cc1,-,-,-,-,87,32
SMILES,PAD4 FP inh,Apaf1 inhib,GSTO1 inh,TDP2 inh,PRMT1 inh,PRMT1 confirm
COc1ccc(C=NNc2ccc(S(=O)(=O)Nc3ccccc3C(=O)O)cc2[N+](=O)[O-])c(OC)c1,-,-,.,.,.,.
O=C(Nc1ccccc1)C1=C(c2ccccc2)S(=O)(=O)CCS1(=O)=O,.,.,.,-,47,56
O=C(Nc1ccc(Cl)cc1)Nc1cc(S(=O)(=O)N2CCOCC2)ccc1N1CCCC1,-,-,-,-,-,.
CCOC(=O)c1nc2ccccc2nc1C,-,-,-,-,-,.
COc1ccc(C(=O)OCC(=O)c2cc(OC)ccc2OC)c(OC)c1,-,-,-,-,-,.
O=C1CSC(=S)N1/N=C/c1ccc2c(c1)OCCO2,-,-,-,-,27,-

# Compound activity deposited in PubChem by several laboratories.
